Source: PubChem (several laboratories)
PG9 binder = binds the HIV-1 gp120 antibody PG9 | TR-FRET gp120-PG9 antibody binding | inhibition, % at 6.7 µM | actives 0.43% (n = 360,000); in the data active = inhibition above about 8.5%
NR2E3 ag-1 = agonists of human NR2E3 nuclear receptor | AID 602229 | actives 0.35% (n = 360,000) | inhibition of corepressor binding, % at 3.98 µM | CHO-S Gal4-NCOR/VP16-NR2E3 two-hybrid, luciferase | Q9Y5X4;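 active = inhibition above the mean of all tested compounds plus 3 SD, cut at about 70% in these data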;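 also: higher means lower luciferase signal from less NR2E3 corepressor binding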
Neddylation inh = blocks human cullin neddylation | P61081+Q13564 | TR-FRET cullin neddylation, biochemical | calls only at 25 µM | actives 0.58% (n = 360,000); in the data active = inhibition above about 36%
Target sequence (P61081 whole entry, looked up): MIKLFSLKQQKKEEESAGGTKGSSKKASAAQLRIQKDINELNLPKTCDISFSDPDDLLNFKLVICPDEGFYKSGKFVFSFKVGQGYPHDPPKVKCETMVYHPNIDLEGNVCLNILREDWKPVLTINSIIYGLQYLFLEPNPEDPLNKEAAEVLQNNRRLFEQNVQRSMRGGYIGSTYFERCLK
Target sequence (Q13564 whole entry, looked up): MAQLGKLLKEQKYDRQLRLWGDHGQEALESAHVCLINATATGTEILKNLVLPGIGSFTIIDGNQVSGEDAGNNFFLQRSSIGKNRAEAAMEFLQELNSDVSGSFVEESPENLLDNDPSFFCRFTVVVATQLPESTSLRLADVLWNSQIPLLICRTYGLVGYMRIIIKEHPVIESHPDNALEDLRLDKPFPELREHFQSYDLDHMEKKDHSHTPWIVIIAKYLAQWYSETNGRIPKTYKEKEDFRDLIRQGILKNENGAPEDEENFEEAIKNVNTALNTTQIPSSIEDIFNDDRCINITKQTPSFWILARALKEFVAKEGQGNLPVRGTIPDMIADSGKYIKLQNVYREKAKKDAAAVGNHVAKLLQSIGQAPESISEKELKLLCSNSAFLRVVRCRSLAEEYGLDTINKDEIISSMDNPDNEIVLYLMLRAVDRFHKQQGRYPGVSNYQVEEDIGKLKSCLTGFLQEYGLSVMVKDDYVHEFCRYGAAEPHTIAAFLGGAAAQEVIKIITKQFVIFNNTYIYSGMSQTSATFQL
NR2E3 ag-2 = agonists of human nuclear receptor NR2E3. GST-NR2E3/biotin-RetCOR TR-FRET, 1536-well. inhibition of corepressor binding, % at 4.78 µM. Q9Y5X4. actives 0.12% (n = 320,000);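 active = percent inhibition above the cutoff of mean plus 3 SD of all tested compounds, set per screening campaign, cut at about 20% in these data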
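Test system: GST-NR2E3 and biotin-RetCOR proteins | Quantity: 1.35 nM GST-tagged NR2E3 final | Medium: Tris pH 7.5 | Also added: 7 nM biotin-RetCOR | Dosing: Compound at 4.8 µM, single dose | Timing: 5 h at 4 °C | Detection: Time-resolved FRET | Read-out basis: Percent inhibition | Benchmarks: Biotin wells as high control, 0.6% DMSO wells as low control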
NR1D1 modulator = modulates human Rev-erb alpha binding to DNA; P20393; Rev-erbα–FITC-DNA binding, fluorescence polarization, 90 min; activity, % at 10 µM; actives 0.79% (n = 370,000); AID 1259318;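 active = activity above about 14%, limit read from the data; passing the limit was not always enough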
NR2E3 ag confirm = confirmation of human NR2E3 agonists; AID 624378; CHO-S mammalian two-hybrid NR2E3-NCOR, luciferase luminescence; actives 51% (n = 2,300); inhibition, % at 3.98 µM; shares compounds with NR2E3 ag-1;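 active = average inhibition above a cutoff equal to the mean inhibition of all tested compounds plus one SD, cut at about 70% in these data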
GAL4-VP16 luc = reduces GAL4-VP16 reporter signal in NR2E3 counterscreen. AID 624379. CHO-S GAL4-VP16 luciferase reporter, luminescence. shares compounds with NR2E3 ag-1. actives 29% (n = 2,300). inhibition, % at 3.98 µM;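 active = mean inhibition above a cutoff equal to the average over all tested compounds plus one standard deviation, cut at about 70% in these data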;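 also: luciferase from a UAS reporter driven by GAL4-VP16 transactivation; higher means less reporter light so more repression of VP16 activity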
Each line names hits and unclear results; the compound was inactive in the other large screens (follow-up assays come after a bar, where shown). In the library only some 2% were active in any assay of this set; here they are far more common.

CCN1CCN(S(=O)(=O)c2ccc(C(=O)Nc3sc4c(c3C(N)=O)CCN(CC)C4)cc2)CC1	none
O=C(CSc1ncnc2c1cnn2Cc1ccccc1)Nc1ccc2c(c1)OCCO2	none
COc1ccccc1OCCNS(=O)(=O)c1ccc2oc3ccccc3c2c1	none | NR2E3 ag confirm inactive | GAL4-VP16 luc inactive
CCCCCCCCSC1=CC(=O)C(OC)=C(OC)C1=O	none (no result: NR2E3 ag-2) | NR2E3 ag confirm 93 | GAL4-VP16 luc inactive
Cc1ccnc(NC(=O)Cc2ccc(-c3ccccc3)cc2)c1	NR2E3 ag-1 93 | NR2E3 ag confirm 98 | GAL4-VP16 luc inactive
C#CCNC(=O)c1csc([C@@H]2O[C@H](CO)[C@@H](O)[C@H]2O)n1	none (no result: NR2E3 ag-2)
COC(=O)C1=C(CN2CCCc3ccccc32)NC(=O)NC1c1ccc(F)cc1 (centres undefined)	NR2E3 ag-1 84 | NR2E3 ag confirm inactive | GAL4-VP16 luc inactive
Cc1cscc1-c1ccc(C(=O)Nc2c(C)cccc2C)o1	none (no result: NR2E3 ag-2)
Cc1cc(C)c(C)c(S(=O)(=O)NCc2ccncc2)c1C	none | NR2E3 ag confirm inactive | GAL4-VP16 luc inactive
CC(=O)c1ccc(S(=O)(=O)Nc2ccc(-n3cnnn3)cc2)cc1	none
COc1ccc(CCNC(=O)C2CC3Cn4c(nc5cc6ccccc6cc54)C3N2C)cc1 (centres undefined)	none | NR2E3 ag confirm inactive | GAL4-VP16 luc inactive
Cc1cc(C)nc(/N=C(\N)Nc2ccc(OCCC(C)C)cc2)n1	none | NR2E3 ag confirm inactive | GAL4-VP16 luc inactive
COc1ccc(CN(C2CCCCC2C)S(=O)(=O)c2ccc(S(=O)(=O)N(C)C)cc2)cc1OC (centres undefined)	none
Cc1ccc(C)c(N2CCN(S(=O)(=O)c3csc(C(N)=O)c3)CC2)c1	none | NR2E3 ag confirm inactive | GAL4-VP16 luc inactive
c1ccc(CNc2nc(-c3ccccc3)nc3ccccc23)cc1	none
CC(C)CN1C(=O)[C@]2(CC(=O)N(C)C2c2ccccc2)c2cc(-n3cc(-c4ccccc4)nn3)ccc21 (some centres undefined)	none (no result: PG9 binder, NR2E3 ag-1, Neddylation inh, NR2E3 ag-2)
Cc1ccc(NC(=O)C(C)c2ccc(-c3ccccc3)c(F)c2)cc1 (centres undefined)	NR2E3 ag-1 74 | NR2E3 ag confirm 89 | GAL4-VP16 luc 77
Cc1cccc(C(=O)NNC(=S)NC(=O)c2cccs2)c1	none | NR2E3 ag confirm inactive | GAL4-VP16 luc inactive
Cn1nnnc1Sc1ncnc2scc(-c3cccc(F)c3)c12	none | NR2E3 ag confirm inactive | GAL4-VP16 luc inactive
CCCOc1cccc(C2/C(=C(/O)c3ccc4c(c3)CC(C)O4)C(=O)C(=O)N2CCN2CCOCC2)c1 (centres undefined)	none
Cc1ccc2c(COC(=O)CNS(=O)(=O)c3ccccc3)cc(=O)oc2c1	none (no result: NR2E3 ag-2)
CCC(C)Nc1nc(-c2ccccn2)nc2ccccc12 (centres undefined)	NR2E3 ag-1 100 | NR2E3 ag confirm 99 | GAL4-VP16 luc inactive
COc1ccc(NS(=O)(=O)c2ccc3oc(SCc4ccc(F)cc4)nc3c2)cc1	none | NR2E3 ag confirm 85 | GAL4-VP16 luc inactive
O=C(C1CC1)N1CCc2cc(Br)cc(S(=O)(=O)N3CCN(c4ccccn4)CC3)c21	NR2E3 ag-1 86.7 | NR2E3 ag confirm 90.0 | GAL4-VP16 luc inactive
O=S(=O)(NCc1ccncc1)c1ccc(Br)s1	NR2E3 ag-1 103 | NR2E3 ag confirm 92 | GAL4-VP16 luc 78
O=C(CCCN1C(=O)/C(=C/c2ccccc2Cl)SC1=S)NNC(=O)c1cccnc1	none | NR2E3 ag confirm inactive | GAL4-VP16 luc inactive
Oc1ccc2[nH]cc(-c3cccs3)c2c1-c1ccccc1	none (no result: PG9 binder, NR2E3 ag-1, Neddylation inh, NR2E3 ag-2)
COc1ccc(C(=O)NCC(=O)N2CCC(Cc3ccccc3)CC2)cc1OC	none (no result: NR2E3 ag-2)
Oc1ccccc1C=NNC(=S)NC1CC2C=CC1C2 (centres undefined)	none (not shown: Neddylation inh, NR2E3 ag-2) | NR2E3 ag confirm inactive | GAL4-VP16 luc inactive
O=c1c(/C=N/OCc2ccc(Cl)cc2Cl)c[nH]n1-c1cccc(Cl)n1	none | NR2E3 ag confirm 98 | GAL4-VP16 luc inactive
COc1ccc(CN(C)c2ccc(S(=O)(=O)N3CCN(C)CC3)cc2[N+](=O)[O-])cc1OC	NR2E3 ag-1 94.5 | NR2E3 ag confirm 95.9 | GAL4-VP16 luc 84.8
Clc1ccc(CCNc2nc3ccccc3n3nnnc23)cc1	none
COc1ccc(NC(=O)c2sc(=O)n(Cc3ccc(F)c(Cl)c3)c2C)cc1OC	none (no result: NR2E3 ag-2) | NR2E3 ag confirm 76 | GAL4-VP16 luc inactive
